Tests used:
DNA topoisomerase 1 = molecular target: T1, DNA topoisomerase 1 (Chlorocebus aethiops, UniProt Q7YR26); experiment: Inhibition topoisomerase 1 in african green monkey Vero cells assessed as conversion of supercoiled pBR322 DNA to relaxed form; type: cell-based, Chlorocebus sabaeus
T1 sequence (Q7YR26 whole entry): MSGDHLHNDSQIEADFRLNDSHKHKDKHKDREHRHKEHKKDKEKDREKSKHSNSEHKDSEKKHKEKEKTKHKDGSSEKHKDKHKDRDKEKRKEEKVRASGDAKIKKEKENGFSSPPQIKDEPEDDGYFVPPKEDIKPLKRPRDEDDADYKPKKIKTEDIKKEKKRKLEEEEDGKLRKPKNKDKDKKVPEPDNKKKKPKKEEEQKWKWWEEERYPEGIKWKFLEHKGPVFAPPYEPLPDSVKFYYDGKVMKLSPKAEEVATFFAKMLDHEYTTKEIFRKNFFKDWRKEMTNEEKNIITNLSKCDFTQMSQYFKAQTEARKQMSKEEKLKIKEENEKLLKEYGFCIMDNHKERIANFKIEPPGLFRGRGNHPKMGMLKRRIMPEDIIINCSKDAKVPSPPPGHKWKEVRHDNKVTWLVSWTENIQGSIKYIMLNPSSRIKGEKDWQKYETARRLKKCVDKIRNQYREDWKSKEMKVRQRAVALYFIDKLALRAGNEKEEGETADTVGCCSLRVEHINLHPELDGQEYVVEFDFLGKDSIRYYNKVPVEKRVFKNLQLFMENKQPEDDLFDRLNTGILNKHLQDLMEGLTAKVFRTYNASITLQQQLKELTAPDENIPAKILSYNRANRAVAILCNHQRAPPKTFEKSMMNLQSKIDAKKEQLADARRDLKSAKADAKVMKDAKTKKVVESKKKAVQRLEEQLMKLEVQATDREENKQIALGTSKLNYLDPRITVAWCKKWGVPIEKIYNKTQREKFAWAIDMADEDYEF
Procedure, shortened: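 Enzyme source: Vero or NIH3T3 cells cultured 5 days, washed in PBS and pelleted (1 × 10^6 cells). Lysed 30 min on ice in 200 µL buffer (10 mM Tris-HCl pH 7.5, MgCl2, EGTA, AEBSF, β-mercaptoethanol, 0.5% CHAPS, 10% glycerin); the cleared supernatant relaxed supercoiled pBR322. Gel densitometry; IC50 is the amount halving activity.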

Ribonuclease pancreatic = molecular target: T2, Ribonuclease pancreatic (Bos taurus, UniProt P61823); experiment: Inhibition of bovine pancreas RNase A assessed as undigested supercoiled pBR322 DNA concentration
T2 sequence (P61823 whole entry): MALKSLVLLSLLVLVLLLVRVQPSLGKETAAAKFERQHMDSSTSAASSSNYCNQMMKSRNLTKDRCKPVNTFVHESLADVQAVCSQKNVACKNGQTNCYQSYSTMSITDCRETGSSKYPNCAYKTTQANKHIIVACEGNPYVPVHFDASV
Procedure, shortened: (§1)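 Restriction enzyme or nuclease activity followed as the remaining undigested supercoiled pBR322 DNA (or RNA) after reaction.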

[1] = molecular target: T3, Type II restriction enzyme PstI (Providencia stuartii, UniProt P00640); experiment: Inhibition of Providencia stuartii Pst 1 assessed as undigested supercoiled pBR322 DNA concentration; procedure, shortened: as §1
T3 sequence (P00640 whole entry): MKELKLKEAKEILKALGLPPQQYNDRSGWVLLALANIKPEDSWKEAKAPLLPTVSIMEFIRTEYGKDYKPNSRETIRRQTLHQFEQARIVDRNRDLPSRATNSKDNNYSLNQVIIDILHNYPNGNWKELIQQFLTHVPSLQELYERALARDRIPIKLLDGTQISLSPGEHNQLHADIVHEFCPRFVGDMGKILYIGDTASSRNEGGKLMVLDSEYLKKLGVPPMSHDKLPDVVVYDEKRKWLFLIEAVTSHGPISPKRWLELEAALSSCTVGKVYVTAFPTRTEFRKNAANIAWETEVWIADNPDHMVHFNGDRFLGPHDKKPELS

[2] = molecular target: T4, Type II restriction enzyme BamHI (Bacillus amyloliquefaciens, UniProt P23940); experiment: Inhibition of Bacillus amyloliquifaction Bam H1 assessed as undigested supercoiled pBR322 DNA concentration; procedure, shortened: as §1
T4 sequence (P23940 whole entry): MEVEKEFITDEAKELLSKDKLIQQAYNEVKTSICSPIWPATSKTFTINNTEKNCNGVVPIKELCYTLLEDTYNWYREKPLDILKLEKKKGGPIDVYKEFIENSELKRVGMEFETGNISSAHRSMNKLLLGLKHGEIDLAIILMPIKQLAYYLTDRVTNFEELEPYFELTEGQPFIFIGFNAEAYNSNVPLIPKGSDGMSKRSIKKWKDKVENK

[3] = molecular target: Type II restriction enzyme EcoRI (Escherichia coli, UniProt P00642); experiment: Inhibition of Escherichia coli Eco R1 assessed as undigested supercoiled pBR322 DNA concentration; procedure, shortened: as §1
Chain of Type II restriction enzyme EcoRI (P00642 whole entry): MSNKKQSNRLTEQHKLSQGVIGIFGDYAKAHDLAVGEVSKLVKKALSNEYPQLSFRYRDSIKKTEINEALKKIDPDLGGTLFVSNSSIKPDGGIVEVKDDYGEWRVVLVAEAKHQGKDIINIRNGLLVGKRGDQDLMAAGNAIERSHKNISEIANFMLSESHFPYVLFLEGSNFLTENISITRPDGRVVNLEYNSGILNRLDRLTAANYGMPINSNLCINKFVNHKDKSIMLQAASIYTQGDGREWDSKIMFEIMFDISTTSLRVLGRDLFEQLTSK

[4] = Inhibition of Arthrobacter luteus AluI assessed as undigested supercoiled pBR322 DNA concentration; parameters: species or system Cellulosimicrobium cellulans; procedure, shortened: as §1
[5] = molecular target: T5, Type II restriction enzyme ScaI (Streptomyces caespitosus, UniProt O52691); experiment: Inhibition of Streptomyces caespitosus Sca 1 assessed as undigested supercoiled pBR322 DNA concentration; procedure, shortened: as §1
T5 sequence (O52691 whole entry): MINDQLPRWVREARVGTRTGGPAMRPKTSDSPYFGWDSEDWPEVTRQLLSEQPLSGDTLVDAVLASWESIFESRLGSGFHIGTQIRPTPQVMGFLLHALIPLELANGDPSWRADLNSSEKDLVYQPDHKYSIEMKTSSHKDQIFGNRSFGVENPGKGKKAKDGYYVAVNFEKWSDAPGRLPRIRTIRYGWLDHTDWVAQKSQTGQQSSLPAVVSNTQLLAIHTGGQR

[6] = molecular target: T6, Deoxyribonuclease-2-alpha (Sus scrofa, UniProt O62855); experiment: Inhibition of porcine spleen DNase 2 assessed as undigested supercoiled pBR322 DNA concentration; procedure, shortened: as §1
T6 sequence (O62855 whole entry): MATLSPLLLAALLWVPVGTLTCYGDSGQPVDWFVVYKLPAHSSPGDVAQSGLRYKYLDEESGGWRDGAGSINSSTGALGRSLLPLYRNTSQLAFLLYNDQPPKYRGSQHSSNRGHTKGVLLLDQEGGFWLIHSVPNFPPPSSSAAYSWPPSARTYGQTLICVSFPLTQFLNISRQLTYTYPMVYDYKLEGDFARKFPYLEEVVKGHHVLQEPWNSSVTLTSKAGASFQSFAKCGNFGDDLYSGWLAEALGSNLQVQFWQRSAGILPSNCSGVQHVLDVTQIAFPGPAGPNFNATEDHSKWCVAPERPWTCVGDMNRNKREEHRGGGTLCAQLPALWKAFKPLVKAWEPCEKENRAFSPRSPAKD

Deoxyribonuclease-1 = Deoxyribonuclease-1 (Bos taurus, UniProt P00639); experiment: Inhibition of bovine pancreas DNase 1 assessed as undigested supercoiled pBR322 DNA concentration; procedure, shortened: as §1
Chain of Deoxyribonuclease-1 (P00639 whole entry): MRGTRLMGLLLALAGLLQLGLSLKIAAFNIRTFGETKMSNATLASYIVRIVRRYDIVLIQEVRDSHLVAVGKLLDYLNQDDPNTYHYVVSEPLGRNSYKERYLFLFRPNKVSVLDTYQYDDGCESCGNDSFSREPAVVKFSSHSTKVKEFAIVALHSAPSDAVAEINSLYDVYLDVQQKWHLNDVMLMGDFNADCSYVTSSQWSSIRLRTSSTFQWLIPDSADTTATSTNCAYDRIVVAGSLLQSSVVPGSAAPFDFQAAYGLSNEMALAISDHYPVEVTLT

[7] = molecular target: DNA topoisomerase 2-alpha (Homo sapiens, UniProt P11388); experiment: Inhibition human placenta topoisomerase 2 assessed as conversion of catenated kinetoplast DNA to minicircle monomer
Chain of DNA topoisomerase 2-alpha (P11388 whole entry): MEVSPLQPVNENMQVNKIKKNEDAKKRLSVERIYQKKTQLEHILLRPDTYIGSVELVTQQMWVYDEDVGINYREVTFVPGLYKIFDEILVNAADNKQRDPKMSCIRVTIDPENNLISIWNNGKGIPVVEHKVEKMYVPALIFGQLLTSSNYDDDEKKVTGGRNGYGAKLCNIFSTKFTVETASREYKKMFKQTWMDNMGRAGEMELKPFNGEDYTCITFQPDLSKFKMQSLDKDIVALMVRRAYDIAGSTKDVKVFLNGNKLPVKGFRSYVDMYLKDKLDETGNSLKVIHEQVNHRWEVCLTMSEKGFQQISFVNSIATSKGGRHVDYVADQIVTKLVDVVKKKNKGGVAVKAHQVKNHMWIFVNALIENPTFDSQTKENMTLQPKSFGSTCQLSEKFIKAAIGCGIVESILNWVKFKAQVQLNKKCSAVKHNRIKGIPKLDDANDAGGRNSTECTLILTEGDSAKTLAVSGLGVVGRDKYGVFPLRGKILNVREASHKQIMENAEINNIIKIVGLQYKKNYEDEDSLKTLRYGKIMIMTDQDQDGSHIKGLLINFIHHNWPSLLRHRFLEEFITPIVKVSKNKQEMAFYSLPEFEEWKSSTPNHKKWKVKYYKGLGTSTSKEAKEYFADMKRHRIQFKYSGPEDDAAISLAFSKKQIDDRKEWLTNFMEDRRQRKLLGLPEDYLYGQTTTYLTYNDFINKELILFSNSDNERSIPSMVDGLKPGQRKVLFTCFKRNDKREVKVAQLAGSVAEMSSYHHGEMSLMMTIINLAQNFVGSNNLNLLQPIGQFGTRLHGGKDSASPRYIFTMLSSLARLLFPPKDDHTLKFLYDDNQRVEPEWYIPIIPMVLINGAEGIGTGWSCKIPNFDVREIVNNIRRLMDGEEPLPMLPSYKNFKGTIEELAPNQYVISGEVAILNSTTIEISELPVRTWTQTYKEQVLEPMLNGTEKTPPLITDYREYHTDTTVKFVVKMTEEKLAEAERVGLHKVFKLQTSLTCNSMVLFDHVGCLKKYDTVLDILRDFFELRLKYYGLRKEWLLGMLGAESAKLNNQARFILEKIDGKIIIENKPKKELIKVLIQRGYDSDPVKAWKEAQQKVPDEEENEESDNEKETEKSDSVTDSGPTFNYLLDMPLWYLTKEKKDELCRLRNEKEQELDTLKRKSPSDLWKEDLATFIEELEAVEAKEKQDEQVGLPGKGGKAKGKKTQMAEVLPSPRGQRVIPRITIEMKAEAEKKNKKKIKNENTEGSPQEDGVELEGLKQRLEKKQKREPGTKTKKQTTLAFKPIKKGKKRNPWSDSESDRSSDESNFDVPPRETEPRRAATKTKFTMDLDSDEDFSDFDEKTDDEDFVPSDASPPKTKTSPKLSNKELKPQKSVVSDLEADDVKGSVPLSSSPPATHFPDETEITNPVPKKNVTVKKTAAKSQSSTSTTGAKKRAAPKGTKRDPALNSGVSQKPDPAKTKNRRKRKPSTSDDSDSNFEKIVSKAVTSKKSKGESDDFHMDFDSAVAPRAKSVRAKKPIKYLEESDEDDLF
Procedure, shortened: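 Human placenta topoisomerase II decatenation followed as conversion of catenated kinetoplast DNA to minicircle monomers.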

Measured: IC50

CC[C@@]1(O)C(=O)OCc2c1cc1n(c2=O)Cc2cc3ccccc3nc2-1 [CAMPTOTHECIN]
27 µM: DNA topoisomerase 1
> 300 µM: Ribonuclease pancreatic | [1] | [2] | [3] | [4] | [5] | [6] | Deoxyribonuclease-1

COc1cccc2c1C(=O)c1c(O)c3c(c(O)c1C2=O)C[C@@](O)(C(=O)CO)C[C@@H]3O[C@H]1C[C@H](N)[C@H](O)[C@H](C)O1 [DOXORUBICIN]
1 µM: [7]
25 µM: Ribonuclease pancreatic | [5]
24 µM: [4]
> 200 µM: DNA topoisomerase 1 | [1] | [2] | [3] | [6] | Deoxyribonuclease-1

O=C1Oc2cc(O)ccc2/C1=C\c1ccc(O)cc1 [ISOAUROSTATIN]
> 400 µM: DNA topoisomerase 1 | Ribonuclease pancreatic | [1] | [2] | [3] | [7] | [4] | [5] | [6] | Deoxyribonuclease-1

C=C1NC(=O)C(C)C(CCC(C)C(=O)/C=C/C(C)=C/CC(C)CCCCCCC)OC(=O)[C@H](CC(OS(=O)(=O)O)C(N)=O)NC(=O)[C@@H](C)CNC1=O (some centres undefined) [TOPOSTATIN]
19 µM: [1]
185 µM: [2]
7 µM: [5]
4 µM: [7]
> 250 µM: Ribonuclease pancreatic | [3] | [4] | [6] | Deoxyribonuclease-1
17 µM: DNA topoisomerase 1

— ChEMBL document CHEMBL1155708, “Isoaurostatin, a novel topoisomerase inhibitor produced by Thermomonospora alba” (J Nat Prod, 2001)
